Sampled rows, rich in hits. Any-hit rate of the full collection: about 1.8%.
CHRM4 agonist: CHRM4 agonism in calcium assay. activation, % at 3 µM. P08173. 360,000 tested, 0.14% active. CHO-K1 hM4/Gqi5, Fluo-8 calcium fluorescence; vehicle 0%, full acetylcholine response 100%;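 active means activation above the run mean over all test wells plus 3 SD, cut at about 32% in these data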;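 further: peak over basal fluorescence ratio per well then scaled between controls; 0% = DMSO wells and 100% = acetylcholine at EC100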
M5 PAM: CHRM5 positive allosteric modulation. 360,000 tested, 0.3% active. activation, % at 3 µM. CHO-K1 hM5, Fluo-8 calcium, ACh EC20 PAM; 0% = ACh EC20, 100% = ACh EC100;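 active means activation above the run cutoff, the mean activation of all test compounds plus 3 SD, cut at about 18% in these data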
Target sequence (P08912 whole entry, looked up): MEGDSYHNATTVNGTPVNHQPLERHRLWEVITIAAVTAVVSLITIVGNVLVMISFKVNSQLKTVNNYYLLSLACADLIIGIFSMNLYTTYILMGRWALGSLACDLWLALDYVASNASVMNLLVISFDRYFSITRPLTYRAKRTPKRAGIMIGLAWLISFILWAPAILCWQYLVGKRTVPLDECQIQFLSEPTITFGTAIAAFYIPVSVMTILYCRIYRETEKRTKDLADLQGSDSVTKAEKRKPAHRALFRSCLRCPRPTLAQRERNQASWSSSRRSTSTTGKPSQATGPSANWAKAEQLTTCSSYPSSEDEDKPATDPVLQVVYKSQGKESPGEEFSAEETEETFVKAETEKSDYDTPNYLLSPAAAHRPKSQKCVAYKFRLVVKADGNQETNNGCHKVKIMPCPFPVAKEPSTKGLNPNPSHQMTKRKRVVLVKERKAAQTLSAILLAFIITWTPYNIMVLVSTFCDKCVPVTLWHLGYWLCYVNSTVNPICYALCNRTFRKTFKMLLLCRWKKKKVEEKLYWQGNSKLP
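System: CHO-K1 hM5 cells. Reagent: acetylcholine, EC20 level. Compound dosing: single dose, 3 µM nominal final test concentration. Timing: Post-acetylcholine fluorescence recording 140 s. Detection: Fluo-8 calcium fluorescence. Read-out: % activation, ACh-normalized. Benchmarks: ACh EC20 and EC100 wells. Repeats: singlicate, one well per test compound.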
M4 PAM: positive allosteric modulators of human muscarinic M4 receptor; 360,000 tested, 0.4% active; CHO-K1 hM4/Gqi5, Fluo-8 calcium fluorescence, ACh EC20; 0% = ACh EC20, 100% = maximal ACh; P08173; AID 624126; activation, % at 3 µM;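 active means activation above its plate's cutoff, the mean activation of sample wells plus 3 SD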
M5 ag: CHRM5 agonism in calcium assay; CHO-K1 hM5 cells, Fluo-8 calcium fluorescence; 0% DMSO wells, 100% maximal acetylcholine response; activation, % at 3 µM; 360,000 tested, 0.19% active;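 active means activation above the run's mean over test compounds plus 3 SD, cut at about 23% in these data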;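 further: signal is peak over basal fluorescence ratio across the kinetic read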
CHRM5 antagonist: blocks acetylcholine activation of human M5 receptor; inhibition, % at 3 µM; CHO-hM5 cells, Fluo-8 calcium fluorescence, ACh EC80; 360,000 tested, 0.59% active; P08912;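 active means inhibition above a per-plate cutoff, the mean of that plate's test compounds plus 3 SD, cut at about 27% in these data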;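 further: 0% = acetylcholine EC80 with DMSO and 100% = DMSO without agonist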
M4 antag: antagonists of human muscarinic M4 receptor (CHRM4) | AID 624125 | P08173 | 360,000 tested, 0.73% active | CHO-hM4 cells, ACh EC80, Fluo-8 calcium fluorescence | inhibition, % at 3 µM;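 active means inhibition above its plate's cutoff, the mean inhibition of sample wells plus 3 SD, cut at about 27% in these data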;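 further: 0% = acetylcholine EC80 with DMSO and 100% = DMSO without agonist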
The depositor's hits bear a star.

SMILES	CHRM4 agonist	M5 PAM	M4 PAM	M5 ag	CHRM5 antagonist	M4 antag
Fc1cccc(NC(=S)NC2CCCCCCC2)c1	14	-17	-6	4	27*	-7
OCCNC(=S)NCCc1ccccc1	1	7	3	-3	-9	3
Cc1cccc(-n2ncc3c2CCCC3NC(=O)Cc2c(C)noc2C)c1C (stereo unspecified)	9	-8	0	2	18	1
Cc1cccc(C(=O)Nc2cc(S(=O)(=O)N3CCOCC3)ccc2N2CCCC2)c1	4	-7	2	1	5	-8
S=C(Nc1ccc(Cl)cc1Cl)N1CCOCC1	1	3	21*	2	-5	6
COCCNC(=O)c1cccc(OC2CCN(Cc3ccc(C(=O)OC)cc3)CC2)c1	0	-30	-15	-24	25	60*
CN(C)c1ccc(C(=O)/C=C/c2cccnc2)cc1	1	-4	0	-1	4	1
O=C(NNC(=S)Nc1ccccc1Cl)c1ccccc1Br	5	-6	5	-2	6	-14
Cc1ccc(N(Cc2cc3cccc(C)c3[nH]c2=O)S(=O)(=O)c2ccccc2)c(C)c1	8	-12	-5	-6	28*	9
N#C/C(=C\c1ccc(O)c([N+](=O)[O-])c1)c1nc2ccccc2s1	14	-20	-6	14	31*	7
c1ccc(CNc2ncnc3c2cnn3Cc2ccccc2)cc1	24	-10	-6	28*	8	3
Cc1ccc(NC(=O)CCNS(=O)(=O)c2cccc3nsnc23)cc1F	4	-4	-7	1	19	5
O=C(O)CSc1nc2ccccc2c(=O)[nH]1	0	24*	4	1	2	-10
CCCCC(=O)N1CCN(c2nc3ccc(Cl)cc3s2)CC1	15	-8	23*	0	5	2
O=C(CN1CCC(NC(=O)C2CCCCC2)CC1)NCc1ccco1	0	-2	3	-3	-10	-18
Cc1ccc(C(=O)NC(=S)NNC(=O)c2ccccc2O)cc1	0	-3	3	1	8	-2
CCc1c(C)nc(SCC(=O)c2cccs2)c(C#N)c1C	6	-5	80*	1	1	39*
CC(=O)Nc1ccc(CN2CCN(C3CCCC3)C(CCO)C2)cc1 (stereo unspecified)	0	5	-24	-15	4	35*
CC(C)c1nc2n[nH]c(N)c2c2c1CCCC2	1	16	23*	4	-8	-2
COc1cccc(C=Cc2nccc3ccccc23)c1OC	4	-1	-10	-6	17	-6
CCc1nc2ccc(C(=O)NCCCN3CCCC3=O)cn2c1N(C)CCC(C)C	0	-1	-5	-9	4	7
Cc1ccc(C(=O)NNC(=S)NC(=O)c2ccccc2)cc1	130*	-30	-68	66*	30*	28*
CCC(=O)Nc1ccc(NC(=S)NC(=O)/C=C/c2ccco2)cc1	2	-2	7	-2	8	-9
CN(C)CCCN1c2ccc(O)cc2Sc2ccc(Cl)cc21	13	-20	-13	-1	56*	44*
COc1ccc(C(=O)/C=C/C(=O)N(CC(=O)NC2CCCCC2)Cc2cccs2)c(O)c1	16	-4	-18	11	19	34*
